{"data": "Published values from different studies", "organism": "Candida albicans", "note": "Protocols differ between the studies behind these lines."}
{"Structure (SMILES)": "Nc1nn2c(-c3ccc(Cl)cc3Cl)cc(-c3ccc(OCc4ccccc4)cc3)nc2c1N=Nc1ccc(F)cc1", "assay": "microbial killing, broth dilution", "system": "ATCC10231", "endpoint": "MFC", "result": "125 µg/mL"}
{"Structure (SMILES)": "CCS(=O)(=O)Oc1ccc(C=NNC(=O)CSc2nc3c(C)cccc3c(=O)n2-c2ccccc2)cc1OC", "assay": "microbial growth, well diffusion", "conditions": "20 µg/mL", "endpoint": "inhibition zone", "result": "3 mm"}
{"Structure (SMILES)": "CCCCCCCCCCCC(=O)ON=C1C=CC(=C(C#N)c2ccccc2)C=C1", "assay": "microbial killing, broth dilution", "system": "ATCC10231", "conditions": "48 h", "endpoint": "MFC", "result": "512 µg/mL"}
{"Structure (SMILES)": "C[C@@H]1[C@H](O)[C@@H](C)/C=C/C=C/C=C/C=C/C=C/C=C/C=C/[C@H](O[C@@H]2O[C@H](C)[C@@H](O)[C@H](N)[C@@H]2O)C[C@@H]2O[C@](O)(C[C@@H](O)C[C@@H](O)[C@H](O)CC[C@@H](O)C[C@@H](O)CC(=O)O[C@H]1C)C[C@H](O)[C@H]2C(=O)O", "assay": "microbial growth, broth dilution", "system": "SP3902", "conditions": "48 h", "endpoint": "MIC", "result": "< 0.25 µM"}
{"Structure (SMILES)": "CCS(=O)(=O)Oc1ccc(C=NNC(=O)CSc2nc3ccc(Cl)cc3c(=O)n2-c2ccccc2)cc1OC", "assay": "microbial growth, well diffusion", "conditions": "20 µg/mL", "endpoint": "inhibition zone", "result": "2 mm"}
{"Structure (SMILES)": "N#CC(=C1C=CC(=NOC(=O)OCc2ccccc2)C=C1)c1ccccc1", "assay": "microbial killing, broth dilution", "system": "ATCC10231", "conditions": "48 h", "endpoint": "MFC", "result": "256 µg/mL"}
{"Structure (SMILES)": "CC(=O)N1CCN(c2ccc(OCC3COC(Cn4ccnc4)(c4ccc(Cl)cc4Cl)O3)cc2)CC1 (stereo not shown)", "assay": "microbial growth, broth dilution", "system": "SP3903", "conditions": "48 h", "endpoint": "MIC", "result": "2 µM"}
{"Structure (SMILES)": "C#CCON=C1C=CC(=C(C#N)c2ccccc2)C=C1", "assay": "microbial killing, broth dilution", "system": "ATCC10231", "conditions": "48 h", "endpoint": "MFC", "result": "32 µg/mL"}
{"Structure (SMILES)": "CCCS(=O)(=O)Oc1cc(C=NNC(=O)CSc2nc3c(C)cccc3c(=O)n2-c2ccccc2)ccc1OC", "assay": "microbial growth, well diffusion", "conditions": "20 µg/mL", "endpoint": "inhibition zone", "result": "2 mm"}
{"Structure (SMILES)": "CC(=O)N1CCN(c2ccc(OCC3COC(Cn4ccnc4)(c4ccc(Cl)cc4Cl)O3)cc2)CC1 (stereo not shown)", "assay": "microbial killing, broth dilution", "system": "ATCC10231", "endpoint": "MFC", "result": "31.3 µg/mL"}
{"Structure (SMILES)": "OC(Cn1cncn1)(Cn1cncn1)c1ccc(F)cc1F", "assay": "microbial growth, broth dilution", "system": "SP3876", "conditions": "48 h", "endpoint": "MIC", "result": "16 µM"}
{"Structure (SMILES)": "COc1ccc(N=Nc2c(N)nn3c(-c4ccco4)cc(-c4ccc(OCc5ccccc5)cc4)nc23)cc1", "assay": "microbial killing, broth dilution", "system": "ATCC10231", "endpoint": "MFC", "result": "62.5 µg/mL"}
{"Structure (SMILES)": "C[C@@H]1[C@H](O)[C@@H](C)/C=C/C=C/C=C/C=C/C=C/C=C/C=C/[C@H](O[C@@H]2O[C@H](C)[C@@H](O)[C@H](N)[C@@H]2O)C[C@@H]2O[C@](O)(C[C@@H](O)C[C@@H](O)[C@H](O)CC[C@@H](O)C[C@@H](O)CC(=O)O[C@H]1C)C[C@H](O)[C@H]2C(=O)O", "assay": "microbial growth, broth dilution", "endpoint": "MIC90", "result": "0.84 µM"}
{"Structure (SMILES)": "C[C@@H]1[C@H](O)[C@@H](C)/C=C/C=C/C=C/C=C/C=C/C=C/C=C/[C@H](O[C@@H]2O[C@H](C)[C@@H](O)[C@H](N)[C@@H]2O)C[C@@H]2O[C@](O)(C[C@@H](O)C[C@@H](O)[C@H](O)CC[C@@H](O)C[C@@H](O)CC(=O)O[C@H]1C)C[C@H](O)[C@H]2C(=O)O", "assay": "microbial growth, well diffusion", "conditions": "20 µg/mL", "endpoint": "inhibition zone", "result": "4 mm"}
{"Structure (SMILES)": "Cc1ccc(N=Nc2c(N)nn3c(-c4ccc(C)cc4)cc(-c4ccc(OCc5ccccc5)cc4)nc23)cc1", "assay": "microbial killing, broth dilution", "system": "ATCC10231", "endpoint": "MFC", "result": "125 µg/mL"}
{"Structure (SMILES)": "COc1cc(C=NNC(=O)CSc2nc3c(C)cccc3c(=O)n2-c2ccccc2)ccc1OS(C)(=O)=O", "assay": "microbial growth, well diffusion", "conditions": "20 µg/mL", "endpoint": "inhibition zone", "result": "3 mm"}
{"Structure (SMILES)": "C=CC(=O)ON=C1C=CC(=C(C#N)c2ccccc2)C=C1", "assay": "microbial killing, broth dilution", "system": "ATCC10231", "conditions": "48 h", "endpoint": "MFC", "result": "4 µg/mL"}
{"Structure (SMILES)": "CCS(=O)(=O)Oc1ccc(C=NNC(=O)CSc2nc3ccc(Cl)cc3c(=O)n2-c2ccccc2)cc1", "assay": "microbial growth, well diffusion", "conditions": "20 µg/mL", "endpoint": "inhibition zone", "result": "3 mm"}
{"Structure (SMILES)": "Cc1ccc(-c2cc(-c3ccc(OCc4ccccc4)cc3)nc3c(N=Nc4ccc(F)cc4)c(N)nn23)cc1", "assay": "microbial killing, broth dilution", "system": "ATCC10231", "endpoint": "MFC", "result": "125 µg/mL"}
